Source: ChEMBL document CHEMBL1140127, “Enantiomeric propanolamines as selective N-methyl-D-aspartate 2B receptor antagonists” (J Med Chem, 2008)
The source made the active and inactive calls.

How the values were obtained:
[1] = molecular target: Glutamate NMDA receptor; Grin1/Grin2b (Rattus norvegicus, UniProt P35439+Q00960); assay: Inhibition of rat recombinant NR1/NR2B receptor expressed in Xenopus oocytes assessed as inhibition of glutamate and glycine-induced evoked current by two electrode voltage clamp method; assay type: cell-based, Oocyte
[2] = molecular target: Sodium-dependent dopamine transporter (Homo sapiens, UniProt Q01959); assay: Binding affinity to dopamine transporter
[3] = molecular target: Glutamate receptor 4 (Rattus norvegicus) (UniProt P19493); assay: Inhibition of rat recombinant GluR4 expressed in Xenopus oocytes assessed as inhibition of kainate-induced evoked current at 3 uM by two electrode voltage clamp method; assay type: cell-based; settings: Oocyte
Method in brief: (§1)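 Xenopus oocytes injected with 5–10 ng rat receptor cRNA and kept in Barth's solution at 18 °C. Two-electrode voltage clamp at −40 mV and 23 °C, 2–7 days after injection, in 90 NaCl/1 KCl/10 HEPES/0.5 BaCl2 mM at pH 7.3 or 7.6. Agonists: 50 μM kainate for GluR3, GluR4 and GluR2/3; 3 nM domoate for GluR6; 100 μM AMPA for GluR6/KA1. Current expressed as % of control; paired t test.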

[4] = species: Mus musculus; settings: 3 uM
[5] = tested on: Rattus norvegicus; assay: Anticonvulsant activity in Sprague-Dawley rat assessed as inhibition of electroshock-induced tonic hind limb extension at 30 mg/kg, ip administered 30 mins before electroshock; assay type: functional, organism-based; design: dose 30 mg/kg; settings: Hindlimb
Method in brief: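 Male Sprague–Dawley rats, 100–125 g, with 1% lidocaine dropped into each conjunctiva before maximal electroshock. Compound given ip in DMSO 30 min before the stimulus. Tested on three consecutive days: untreated on days 1 and 3, compound on day 2. Duration of tonic hind limb extension scored visually. Vehicle served as negative control and carbamazepine 60 mg/kg as positive control. ANOVA with Bonferroni post hoc test.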

[6] = molecular target: Voltage-gated inwardly rectifying potassium channel KCNH2 (Homo sapiens, UniProt Q12809); assay: (§2) Displacement of [3H]astemizole from human ERG expressed in HEK293 cells
[7] = molecular target: hERG (KCNH2) (Homo sapiens, UniProt Q12809); assay: as §2; settings: human, HEK293 cells expressing human ERG, probe [3H]astemizole
[8] = Inhibition of L-type calcium channel
[9] = tested on: Plasma; assay: Half life in rat plasma at 30 mg/kg, ip by LC-MS/MS analysis; assay type: ADME, organism-based; design: dose 30 mg/kg, route intraperitoneal; settings: in vivo
Method in brief: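 Fasted rats (n = 3 per dose) given 30 mg/kg ip in 2% dimethyl acetamide/98% 5% hydroxypropyl cyclodextrin. Plasma sampled at several time points up to 240 min and extracted with 5 volumes of cold acetonitrile. Parent compound measured by LC-MS/MS (MRM) against a standard curve to give plasma t1/2.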

[10] = tested on: Mus musculus; assay: Neuroprotective effect against middle cerebral artery occlusion-induced transient focal ischemia in C57BL/6 mouse at 30 mg/kg, ip administered 30 mins before occlusion; assay type: functional; settings: route intraperitoneal
Method in brief: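 Male C57BL/6 mice, 3–5 months, under 2% isoflurane at 37 °C. Left MCA occluded with an intraluminal suture for 30 min, confirmed by laser Doppler flow below 20%. Injection ip (10 mL/kg) given 30 min before occlusion. After 24 h, brains cut into 2 mm sections and stained with 2% TTC; infarct volume thresholded and edema-corrected. Operator blinded; Mann–Whitney test.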

[11] = tested on: Mus musculus; assay: Plasma concentration in C57BL/6 mouse at 30 mg/kg, ip; assay type: ADME, organism-based; design: dose 30 mg/kg, route intraperitoneal; settings: in vivo
[12] = molecular target: Glutamate NMDA receptor; Grin1/Grin2a (Rattus norvegicus) (UniProt P35439+Q00959); assay: Inhibition of rat recombinant NR1/NR2A receptor expressed in Xenopus oocytes assessed as inhibition of glutamate and glycine-induced evoked current at 3uM by two electrode voltage clamp method; assay type: cell-based; settings: Oocyte
[13] = tested on: Cortical neurone; assay: Neuroprotective effect against NMDA-induced toxicity in Sprague-Dawley rat cultured cortical neurons assessed as LDH release pretreated 15 mins before NMDA treatment assessed after 16 to 24 hrs by spectrophotometry; assay type: functional
Method in brief: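 Rat cortical cultures (E16–E19) used at 9–12 days. Cells pretreated 15 min in ACSF at pH 7.6, then exposed 10 min at room temperature to 100 μM NMDA plus 10 μM glycine with compound present. Washed with D-APV/CNQX. LDH release measured 16–24 h later as a fraction of total. Scaled between the D-APV minimum and the NMDA maximum; cultures with <10% death discarded.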

[14] = molecular target: Glutamate NMDA receptor; Grin1/Grin2c (Rattus norvegicus) (UniProt P35439+Q00961); assay: Inhibition of rat recombinant NR1/NR2C receptor expressed in Xenopus oocytes assessed as inhibition of glutamate and glycine-induced evoked current at 3uM by two electrode voltage clamp method; assay type: cell-based; settings: Oocyte
[15] = molecular target: Sodium-dependent noradrenaline transporter (Homo sapiens, UniProt P23975); assay: Binding affinity to norepinephrine transporter
[16] = tested on: Mus musculus; assay: Effect on motor coordination in mouse at 30 mg/kg, ip administered 20 mins prior to test after 5 days by rotarod test; assay type: ADME, organism-based; design: dose 30 mg/kg, route intraperitoneal; settings: in vivo, 120 h
Method in brief: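 Accelerating rotorod: mice held 10 s at 5 rpm, then accelerated from 5 to 35 rpm over 5 min; latency to fall recorded by light sensor. Four trials per day for 5 days, 25 min between trials. On day 5, mice were randomized and given a 5 mL/kg ip injection in 25% DMSO/75% saline 20 min before the first trial. Operator blinded; ANOVA with Dunnett's post hoc test.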

[17] = molecular target: Glutamate receptor 3 (Rattus norvegicus) (UniProt P19492); assay: Inhibition of rat recombinant GluR3 expressed in Xenopus oocytes assessed as inhibition of kainate-induced evoked current at 3 uM by two electrode voltage clamp method; assay type: cell-based; settings: Oocyte; method in brief: as §1
[18] = tested on: Neuron; assay: Inhibition of voltage-gated potassium current in E17 Sprague-Dawley rat neurons at 3 uM by whole cell patch clamp method; assay type: functional
[19] = Inhibition of sodium channel
Method in brief: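 Rat cortical neurons cultured from E17 embryos and recorded at 5–10 days by whole-cell patch clamp at 23 °C. Holding −60 mV with 100 ms steps, in the presence of bicuculline, CNQX and DL-APV. Tetrodotoxin-sensitive Na+ current measured at −10 mV; mean compared by paired t test.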

[20] = species: Mus musculus; assay: Inhibition of mouse NR2B(deltaATD) mutant receptor
[21] = tested on: Brain; assay: Drug level in rat brain at 30 mg/kg, ip by LC-MS/MS analysis; assay type: ADME, organism-based; design: dose 30 mg/kg, route intraperitoneal
Method in brief: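 Rats, n = 3 per dose, given 30 mg/kg ip in 2% dimethyl acetamide/98% 5% 2-hydroxypropyl cyclodextrin after overnight fasting. Brain weighed and homogenized on ice in 50 mM phosphate buffer. Homogenate extracted with 5 volumes of cold acetonitrile, then centrifuged. Parent compound quantified by LC-MS/MS in MRM mode against a standard curve.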

[22] = molecular target: Glutamate receptor ionotropic, kainate 2 (Rattus norvegicus) (UniProt P42260); assay: Inhibition of rat recombinant GluR6/KA1 expressed in Xenopus oocytes assessed as inhibition of AMPA-induced evoked current at 3 uM by two electrode voltage clamp method; assay type: cell-based; settings: Oocyte; method in brief: as §1
[23] = tested on: Neuron; assay: Inhibition of tetrodotoxin-sensitive voltage-gated sodium current in E17 Sprague-Dawley rat neurons at 3 uM at holding potential of […] by whole cell patch clamp method; assay type: functional

Chain of Glutamate receptor 3 (Rattus norvegicus) (P19492 whole entry): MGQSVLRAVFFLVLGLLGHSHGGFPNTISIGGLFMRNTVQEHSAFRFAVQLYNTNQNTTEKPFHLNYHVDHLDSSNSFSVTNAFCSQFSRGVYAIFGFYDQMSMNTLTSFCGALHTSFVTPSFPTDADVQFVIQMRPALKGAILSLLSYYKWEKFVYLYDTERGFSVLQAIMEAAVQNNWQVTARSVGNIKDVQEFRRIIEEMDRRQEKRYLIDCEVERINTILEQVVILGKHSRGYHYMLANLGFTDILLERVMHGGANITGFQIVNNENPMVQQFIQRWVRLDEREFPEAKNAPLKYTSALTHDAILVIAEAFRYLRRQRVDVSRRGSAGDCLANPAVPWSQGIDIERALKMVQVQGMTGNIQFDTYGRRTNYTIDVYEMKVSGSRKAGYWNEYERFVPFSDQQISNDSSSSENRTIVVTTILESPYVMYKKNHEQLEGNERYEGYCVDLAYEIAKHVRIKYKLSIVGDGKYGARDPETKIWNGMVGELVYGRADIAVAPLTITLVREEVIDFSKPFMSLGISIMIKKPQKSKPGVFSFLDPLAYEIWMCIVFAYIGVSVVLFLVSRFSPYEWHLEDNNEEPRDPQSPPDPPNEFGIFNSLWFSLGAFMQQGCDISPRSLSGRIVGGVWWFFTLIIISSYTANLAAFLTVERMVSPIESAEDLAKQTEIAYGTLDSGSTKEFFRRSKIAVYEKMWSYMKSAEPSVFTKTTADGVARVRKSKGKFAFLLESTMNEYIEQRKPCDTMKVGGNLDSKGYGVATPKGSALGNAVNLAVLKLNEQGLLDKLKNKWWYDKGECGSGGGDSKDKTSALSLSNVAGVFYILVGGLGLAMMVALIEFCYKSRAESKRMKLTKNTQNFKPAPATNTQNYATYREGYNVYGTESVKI
Chain of Sodium-dependent dopamine transporter (Q01959 whole entry): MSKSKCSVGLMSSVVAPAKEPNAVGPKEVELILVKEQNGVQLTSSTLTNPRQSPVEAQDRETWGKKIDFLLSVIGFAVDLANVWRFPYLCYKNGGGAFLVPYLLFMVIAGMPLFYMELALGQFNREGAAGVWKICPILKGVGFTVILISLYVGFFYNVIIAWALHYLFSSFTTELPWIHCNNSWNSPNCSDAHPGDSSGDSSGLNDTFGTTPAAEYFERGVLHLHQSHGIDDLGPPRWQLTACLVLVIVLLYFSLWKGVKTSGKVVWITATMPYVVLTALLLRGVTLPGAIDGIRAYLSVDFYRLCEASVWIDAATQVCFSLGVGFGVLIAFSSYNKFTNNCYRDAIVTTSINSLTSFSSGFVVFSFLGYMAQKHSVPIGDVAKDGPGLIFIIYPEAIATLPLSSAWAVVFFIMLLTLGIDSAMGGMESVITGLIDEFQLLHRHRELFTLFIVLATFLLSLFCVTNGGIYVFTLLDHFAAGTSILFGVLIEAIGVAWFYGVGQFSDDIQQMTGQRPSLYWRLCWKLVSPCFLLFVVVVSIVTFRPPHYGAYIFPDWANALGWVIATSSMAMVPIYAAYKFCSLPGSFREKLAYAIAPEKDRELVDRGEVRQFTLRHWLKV
Chain of Glutamate receptor 4 (Rattus norvegicus) (P19493 whole entry): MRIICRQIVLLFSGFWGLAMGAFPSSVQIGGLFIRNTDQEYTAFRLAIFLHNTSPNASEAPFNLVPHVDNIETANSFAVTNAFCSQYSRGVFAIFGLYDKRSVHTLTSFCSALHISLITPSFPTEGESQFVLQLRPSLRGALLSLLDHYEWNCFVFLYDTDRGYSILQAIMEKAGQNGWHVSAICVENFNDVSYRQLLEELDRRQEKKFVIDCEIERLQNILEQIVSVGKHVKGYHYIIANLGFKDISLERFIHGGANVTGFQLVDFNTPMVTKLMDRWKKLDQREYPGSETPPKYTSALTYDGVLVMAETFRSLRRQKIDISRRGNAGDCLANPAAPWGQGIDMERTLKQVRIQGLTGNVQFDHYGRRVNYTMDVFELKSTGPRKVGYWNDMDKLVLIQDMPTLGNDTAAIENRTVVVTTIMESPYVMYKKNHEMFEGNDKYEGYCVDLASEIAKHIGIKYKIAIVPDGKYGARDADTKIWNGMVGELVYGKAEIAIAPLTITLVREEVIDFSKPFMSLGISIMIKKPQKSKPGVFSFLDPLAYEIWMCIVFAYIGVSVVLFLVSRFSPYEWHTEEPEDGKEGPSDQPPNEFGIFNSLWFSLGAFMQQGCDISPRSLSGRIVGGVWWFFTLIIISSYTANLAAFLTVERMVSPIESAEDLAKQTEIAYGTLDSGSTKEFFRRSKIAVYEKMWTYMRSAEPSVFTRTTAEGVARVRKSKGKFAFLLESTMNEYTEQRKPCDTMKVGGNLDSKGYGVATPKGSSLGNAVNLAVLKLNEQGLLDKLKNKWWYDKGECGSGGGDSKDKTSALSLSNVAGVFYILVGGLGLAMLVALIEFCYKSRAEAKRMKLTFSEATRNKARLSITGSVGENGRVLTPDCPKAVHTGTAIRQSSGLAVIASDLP
Chain of Sodium-dependent noradrenaline transporter (P23975 whole entry): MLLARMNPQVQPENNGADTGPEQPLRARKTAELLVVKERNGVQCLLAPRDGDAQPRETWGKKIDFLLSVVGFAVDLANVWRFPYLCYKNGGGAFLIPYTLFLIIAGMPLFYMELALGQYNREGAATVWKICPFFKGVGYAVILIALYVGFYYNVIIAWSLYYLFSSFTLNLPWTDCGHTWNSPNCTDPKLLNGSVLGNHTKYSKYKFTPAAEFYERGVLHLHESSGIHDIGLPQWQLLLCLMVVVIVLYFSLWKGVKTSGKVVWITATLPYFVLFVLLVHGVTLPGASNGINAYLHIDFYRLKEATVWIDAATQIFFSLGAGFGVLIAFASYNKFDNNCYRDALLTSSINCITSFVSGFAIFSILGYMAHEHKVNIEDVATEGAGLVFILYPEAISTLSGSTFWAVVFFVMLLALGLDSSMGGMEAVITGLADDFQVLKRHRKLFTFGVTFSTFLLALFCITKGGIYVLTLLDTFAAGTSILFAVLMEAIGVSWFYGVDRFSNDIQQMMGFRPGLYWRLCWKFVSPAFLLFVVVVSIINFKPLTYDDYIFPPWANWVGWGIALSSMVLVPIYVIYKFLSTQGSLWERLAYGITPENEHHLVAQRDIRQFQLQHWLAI
Chain of Glutamate receptor ionotropic, kainate 2 (Rattus norvegicus) (P42260 whole entry): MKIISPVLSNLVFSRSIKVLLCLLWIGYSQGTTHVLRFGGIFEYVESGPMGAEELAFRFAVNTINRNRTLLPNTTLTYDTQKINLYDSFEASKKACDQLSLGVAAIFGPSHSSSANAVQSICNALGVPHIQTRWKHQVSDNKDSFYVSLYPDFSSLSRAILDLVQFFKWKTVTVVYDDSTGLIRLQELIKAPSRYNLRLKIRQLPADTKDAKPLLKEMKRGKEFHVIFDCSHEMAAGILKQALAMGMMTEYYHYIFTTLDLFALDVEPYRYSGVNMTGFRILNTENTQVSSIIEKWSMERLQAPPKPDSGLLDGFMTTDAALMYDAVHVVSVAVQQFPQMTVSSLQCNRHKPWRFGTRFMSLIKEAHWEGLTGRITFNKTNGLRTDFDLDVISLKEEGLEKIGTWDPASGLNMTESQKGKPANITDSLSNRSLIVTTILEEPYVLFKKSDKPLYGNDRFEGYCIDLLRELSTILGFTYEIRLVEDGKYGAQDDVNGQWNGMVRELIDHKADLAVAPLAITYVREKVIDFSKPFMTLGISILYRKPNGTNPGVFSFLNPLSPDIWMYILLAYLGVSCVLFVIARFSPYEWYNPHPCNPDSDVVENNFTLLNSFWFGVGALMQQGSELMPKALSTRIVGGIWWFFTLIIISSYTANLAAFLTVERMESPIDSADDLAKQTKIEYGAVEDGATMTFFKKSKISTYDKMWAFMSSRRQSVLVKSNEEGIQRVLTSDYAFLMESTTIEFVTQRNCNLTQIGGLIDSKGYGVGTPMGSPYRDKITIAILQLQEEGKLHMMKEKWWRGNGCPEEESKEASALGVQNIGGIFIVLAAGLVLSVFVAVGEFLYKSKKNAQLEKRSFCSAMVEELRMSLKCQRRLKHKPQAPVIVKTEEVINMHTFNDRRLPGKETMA
Chain of hERG (KCNH2) (Q12809 whole entry): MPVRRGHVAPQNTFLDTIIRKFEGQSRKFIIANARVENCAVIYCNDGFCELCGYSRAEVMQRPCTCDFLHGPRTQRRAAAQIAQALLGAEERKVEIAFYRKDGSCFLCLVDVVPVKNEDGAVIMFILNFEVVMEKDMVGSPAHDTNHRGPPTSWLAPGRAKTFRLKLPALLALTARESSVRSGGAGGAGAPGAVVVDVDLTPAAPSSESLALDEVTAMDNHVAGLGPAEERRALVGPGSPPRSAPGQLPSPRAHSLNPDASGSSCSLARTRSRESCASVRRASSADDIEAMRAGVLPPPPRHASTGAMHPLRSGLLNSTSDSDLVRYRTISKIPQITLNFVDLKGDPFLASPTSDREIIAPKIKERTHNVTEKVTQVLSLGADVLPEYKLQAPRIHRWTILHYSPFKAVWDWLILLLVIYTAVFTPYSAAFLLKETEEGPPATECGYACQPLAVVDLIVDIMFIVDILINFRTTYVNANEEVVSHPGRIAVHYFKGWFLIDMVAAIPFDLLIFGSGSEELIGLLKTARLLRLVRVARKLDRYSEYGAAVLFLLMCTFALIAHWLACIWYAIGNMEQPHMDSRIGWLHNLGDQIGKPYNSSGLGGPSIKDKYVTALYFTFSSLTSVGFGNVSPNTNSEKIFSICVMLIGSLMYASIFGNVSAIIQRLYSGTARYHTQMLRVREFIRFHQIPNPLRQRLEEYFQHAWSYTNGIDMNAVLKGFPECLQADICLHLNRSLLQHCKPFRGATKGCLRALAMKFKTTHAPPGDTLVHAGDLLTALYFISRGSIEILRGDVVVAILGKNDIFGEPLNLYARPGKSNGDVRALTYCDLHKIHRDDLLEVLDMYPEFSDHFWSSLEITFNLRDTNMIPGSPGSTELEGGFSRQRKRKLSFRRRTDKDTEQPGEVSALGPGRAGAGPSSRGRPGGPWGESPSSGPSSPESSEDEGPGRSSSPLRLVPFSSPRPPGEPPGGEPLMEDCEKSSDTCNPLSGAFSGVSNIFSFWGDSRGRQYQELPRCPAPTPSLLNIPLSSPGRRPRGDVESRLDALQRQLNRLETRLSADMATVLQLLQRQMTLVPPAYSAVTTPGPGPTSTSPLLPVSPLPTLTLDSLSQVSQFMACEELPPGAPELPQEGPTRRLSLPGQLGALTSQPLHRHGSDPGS

In the case of CS(=O)(=O)Nc1ccc(OC[C@@H](O)CNCCc2ccc(Cl)c(Cl)c2)cc1, the IC50 [1] is reported as 50 nM, the IC50 [2] is reported as 500 nM and the Activity [3] is reported as “inactive”. The inhibition [4] was 102%, the Activity [5] was “inactive” and the IC50 [6] was 730 nM. The IC20 [7] was > 174 nM, the IC50 [8] was > 5000 nM and the t1/2 [9] was 1.1 h. The Activity [10] was >30%, the concentration [11] was 1000 nM and the Activity [12] was “inactive”. The Activity [13] was “Dose-dependent effect”, the Activity [14] was “inactive” and the IC50 [15] was 500 nM. For the same molecule, the Activity [16] was “Non-toxic”, the Activity [17] was “inactive” and the Activity [18] was 0.72 nanoampere. For the same molecule, the IC50 [19] was > 5000 nM, the Activity [20] was “inactive” and the concentration [21] was 170 nM. The Activity [22] was “inactive” and the Activity [23] was 1.27 nanoampere.
